Consider four molecules from PMC9214849 (Chemical Science, 2022).

As usually defined, the cell viability is the share of living cells, or the viability signal relative to a control. Read a high cell viability as less harm to the cells.

The test system of series [1] is Candida albicans, Escherichia coli, Enterococcus faecalis, and Staphylococcus epidermidis. Conditions: ref 41,42 (Aβ); 43 (hIAPP); 44,45 (GNNQQNY); 46 (KLVFFGAIL); cited from earlier work.
Series [2] addresses human islet amyloid polypeptide1-37 (hIAPP) (Homo sapiens, UniProt P10997). The experiment in a line: CD secondary structure, hIAPP. In kind it is biochemical. Conditions: pure 20 μM, 10 mM sodium phosphate pH 7.4, 37 °C, 24–72 h, BeStSel. The procedure, abridged: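 Samples held 20 μM hIAPP with 0, 5 or 20 μM defensin. Circular dichroism spectra were recorded on the aggregates. Secondary-structure fractions, including β-structure content, were fitted from the spectra with BestSel.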

Series [3] relates to RIN-m5F cells. The experiment in a line: MTT cell viability, RIN-m5F. In kind it is cell-based, rat. Particulars: pure amyloid 20 μM, 24 h.
Series [4] relates to RIN-m5F cells. The series can be described thus: LDH cytotoxicity, RIN-m5F. In kind it is cell-based, rat. Conditions: pure amyloid 20 μM, 24 h; % of positive control.
The test system of series [5] is Staphylococcus aureus. Particulars: cited from earlier work.
Series [6] deals with Escherichia coli. Conditions: cited from earlier work.
Series [7] concerns the target T1, human calcitonin1-32 (hCT) (Homo sapiens, UniProt P01258).
T1 sequence (P01258 85-116): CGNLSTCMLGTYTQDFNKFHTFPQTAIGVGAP
The experiment in a line: AFM morphology of aggregates, hCT. The series is classed as biochemical. Particulars: pure hCT 20 μM, 24 h. The procedure, abridged:
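AFM imaging of samples taken at different time points of the ThT kinetics runs. hCT at 20 μM was incubated alone or with 5–20 μM test defensin at 37 °C. Fibril heights and lengths were measured from the images.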

For series [8], the target named is T1, human calcitonin1-32 (hCT). The series can be described thus: CD secondary structure, hCT. In kind it is biochemical. Conditions: pure 20 μM, 10 mM sodium phosphate pH 7.4, 37 °C, 24–72 h, BeStSel. The procedure, abridged: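 Aβ, hIAPP or hCT at 20 μM, alone or co-incubated with test defensin at 37 °C. Circular dichroism spectra were deconvoluted with BestSel into secondary-structure fractions, including β-structure content.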

Series [9] has as its system SH-SY5Y cells. The experiment in a line: MTT cell viability, SH-SY5Y. The series is classed as cell-based, human. Conditions: pure amyloid 20 μM, 24 h.
For series [10], the system named is SH-SY5Y cells. The series can be described thus: LDH cytotoxicity, SH-SY5Y. The series is classed as cell-based, human. Particulars: pure amyloid 20 μM, 24 h; % of positive control.

human islet amyloid polypeptide1-37 (hIAPP), sequence (P10997 34-70): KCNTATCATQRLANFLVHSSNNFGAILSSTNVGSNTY

For KLVFFGAIL, the “antibacterial and antifungal activities” value in series [1] was “antibacterial and antifungal activities”.
For the molecule GNNQQNY, the “antibacterial and antifungal activities” value in series [1] was “antibacterial and antifungal activities”.
On to `CC[C@H](C)[C@H](NC(=O)[C@H](C)NC(=O)CNC(=O)[C@H](Cc1ccccc1)NC(=O)[C@H](CC(N)=O)NC(=O)[C@H](CC(N)=O)NC(=O)[C@H](CO)NC(=O)[C@H](CO)NC(=O)[C@H](Cc1c[nH]cn1)NC(=O)[C@@H](NC(=O)[C@H](CC(C)C)NC(=O)[C@H](Cc1ccccc1)NC(=O)[C@H](CC(N)=O)NC(=O)[C@H](C)NC(=O)[C@H](CC(C)C)NC(=O)[C@H](CCCNC(=N)N)NC(=O)[C@H](CCC(N)=O)NC(=O)[C@@H](NC(=O)[C@H](C)NC(=O)[C@@H]1CSSC[C@H](NC(=O)[C@@H](N)CCCCN)C(=O)N[C@@H](CC(N)=O)C(=O)N[C@@H]([C@@H](C)O)C(=O)N[C@@H](C)C(=O)N[C@@H]([C@@H](C)O)C(=O)N1)[C@@H](C)O)C(C)C)C(=O)N[C@@H](CC(C)C)C(=O)N[C@@H](CO)C(=O)N[C@@H](CO)C(=O)N[C@H](C(=O)N[C@@H](CC(N)=O)C(=O)N[C@H](C(=O)NCC(=O)N[C@@H](CO)C(=O)N[C@@H](CC(N)=O)C(=O)N[C@H](C(=O)N[C@@H](Cc1ccc(O)cc1)C(N)=O)[C@@H](C)O)C(C)C)[C@@H](C)O` [hIAPP], for which, in [2], the β-structure content worked out at 48.5%. The same molecule showed a cell viability in series [3] of 55%. Further, the cell toxicity in series [4] is listed as 25%. Moreover, the bacteria growth entry in [5] was “hinder Staphylococcus aureus and Escherichia coli bacteria growth”; in [6] it was “hinder Staphylococcus aureus and Escherichia coli bacteria growth”. The “antibacterial and antifungal activities” value in series [1] was “antibacterial and antifungal activities”.
As to `CC[C@H](C)[C@H](NC(=O)[C@H](C)NC(=O)[C@@H](NC(=O)[C@H](CCC(N)=O)NC(=O)[C@@H]1CCCN1C(=O)[C@H](Cc1ccccc1)NC(=O)[C@@H](NC(=O)[C@H](Cc1c[nH]cn1)NC(=O)[C@H](Cc1ccccc1)NC(=O)[C@H](CCCCN)NC(=O)[C@H](CC(N)=O)NC(=O)[C@H](Cc1ccccc1)NC(=O)[C@H](CC(=O)O)NC(=O)[C@H](CCC(N)=O)NC(=O)[C@@H](NC(=O)[C@H](Cc1ccc(O)cc1)NC(=O)[C@@H](NC(=O)CNC(=O)[C@H](CC(C)C)NC(=O)[C@H](CCSC)NC(=O)[C@@H]1CSSC[C@H](N)C(=O)NCC(=O)N[C@@H](CC(N)=O)C(=O)N[C@@H](CC(C)C)C(=O)N[C@@H](CO)C(=O)N[C@@H]([C@@H](C)O)C(=O)N1)[C@@H](C)O)[C@@H](C)O)[C@@H](C)O)[C@@H](C)O)C(=O)NCC(=O)N[C@H](C(=O)NCC(=O)N[C@@H](C)C(=O)N1CCC[C@H]1C(N)=O)C(C)C` [hCT], the “average height of fibrils” value in series [7] stood at 16 nm. Further, in series [7] (N up to 40), the “average length of fibrils” value is 477 nm. Moreover, the β-structure content in series [8] came to 56.4%. Further, the cell viability in series [9] was found to be 67%. Moreover, in series [10], the cell toxicity came to 35%.
